# Calls of active or inactive are those of the source.
# Experiments:
# Mus musculus [1] = experiment: Toxicity in PS mouse allografted with mouse P388 cells assessed as change in body weight at 3.1 ug/kg relative to control; format: organism-based; settings: in vivo, 0.0031 mg/kg
# Outline: (§1)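 P388 (PS) leukemia in mice, 6 mice per dose group. Weight change is the difference in grams between treated and control animals. Survivors are recorded on toxicity day, normally 4 days after the first injection.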
# Mus musculus [2] = experiment: Toxicity in PS mouse allografted with mouse P388 cells assessed as survival at 50 ug/kg after 4 days; format: organism-based; settings: in vivo, 0.05 mg/kg, 96 h
# Outline: (§2)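 PS (P388) leukemic mice, six started per dose group. Toxicity scored as survivors on the toxicity day over the number of mice started. The toxicity day is normally 4 days after the first injection.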
# Mus musculus [3] = experiment: Toxicity in PS mouse allografted with mouse P388 cells assessed as survival at 100 ug/kg after 4 days; format: organism-based; settings: in vivo, 0.1 mg/kg, 96 h; outline: as §2
# Mus musculus [4] = experiment: Toxicity in PS mouse allografted with mouse P388 cells assessed as survival at 25 ug/kg after 4 days; format: organism-based; settings: in vivo, 0.025 mg/kg, 96 h; outline: as §2
# Mus musculus [5] = experiment: Toxicity in PS mouse allografted with mouse P388 cells assessed as survival at 12.5 ug/kg after 4 days; format: organism-based; settings: in vivo, 0.0125 mg/kg, 96 h; outline: as §2
# Mus musculus [6] = experiment: Toxicity in PS mouse allografted with mouse P388 cells assessed as survival at 6.2 ug/kg after 4 days; format: organism-based; settings: in vivo, 0.0062 mg/kg, 96 h; outline: as §2
# Mus musculus [7] = experiment: Toxicity in PS mouse allografted with mouse P388 cells assessed as survival at 3.1 ug/kg after 4 days; format: organism-based; settings: in vivo, 0.0031 mg/kg, 96 h; outline: as §2
# Mus musculus [8] = experiment: Toxicity in PS mouse allografted with mouse P388 cells assessed as survival at 200 ug/kg after 4 days; format: organism-based; settings: in vivo, 0.2 mg/kg, 96 h; outline: as §2
# Mus musculus [9] = experiment: Toxicity in PS mouse allografted with mouse P388 cells assessed as survival at 1.8 ug/kg after 4 days; format: organism-based; settings: in vivo, 0.0018 mg/kg, 96 h; outline: as §2
# Mus musculus [10] = experiment: Toxicity in PS mouse allografted with mouse P388 cells assessed as survival at 0.9 ug/kg after 4 days; format: organism-based; settings: in vivo, 0.0009 mg/kg, 96 h; outline: as §2
# Mus musculus [11] = experiment: Toxicity in PS mouse allografted with mouse P388 cells assessed as change in body weight at 100 ug/kg relative to control; format: organism-based; settings: in vivo, 0.1 mg/kg; outline: as §1
# Mus musculus [12] = experiment: Toxicity in PS mouse allografted with mouse P388 cells assessed as change in body weight at 50 ug/kg relative to control; format: organism-based; settings: in vivo, 0.05 mg/kg; outline: as §1
# Mus musculus [13] = experiment: Toxicity in PS mouse allografted with mouse P388 cells assessed as change in body weight at 25 ug/kg relative to control; format: organism-based; settings: in vivo, 0.025 mg/kg; outline: as §1
# Mus musculus [14] = experiment: Toxicity in PS mouse allografted with mouse P388 cells assessed as change in body weight at 12.5 ug/kg relative to control; format: organism-based; settings: in vivo, 0.0125 mg/kg; outline: as §1
# Mus musculus [15] = experiment: Toxicity in PS mouse allografted with mouse P388 cells assessed as change in body weight at 6.2 ug/kg relative to control; format: organism-based; settings: in vivo, 0.0062 mg/kg; outline: as §1
# Mus musculus [16] = experiment: Toxicity in PS mouse allografted with mouse P388 cells assessed as change in body weight at 200 ug/kg relative to control; format: organism-based; settings: in vivo, 0.2 mg/kg; outline: as §1
# Mus musculus [17] = experiment: Toxicity in PS mouse allografted with mouse P388 cells assessed as change in body weight at 1.8 ug/kg relative to control; format: organism-based; settings: in vivo, 0.0018 mg/kg; outline: as §1
# Mus musculus [18] = experiment: Toxicity in PS mouse allografted with mouse P388 cells assessed as change in body weight at 0.9 ug/kg relative to control; format: organism-based; settings: in vivo, 0.0009 mg/kg; outline: as §1
# P388 [19] = experiment: Antitumor activity against mouse P388 cells allografted in PS mouse assessed as median survival time at 100 ug/kg relative to control; format: functional
# Outline: (§3)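 P388 leukemia (PS) in mice, six mice started per dose group. Read-out is T/C: median survival time of the treated group divided by that of the untreated control group, expressed as a percent. The NIH protocol counts a compound as active when T/C > 125%.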
# P388 [20] = experiment: Antitumor activity against mouse P388 cells allografted in PS mouse assessed as median survival time at 50 ug/kg relative to control; format: functional; outline: as §3
# P388 [21] = experiment: Antitumor activity against mouse P388 cells allografted in PS mouse assessed as median survival time at 25 ug/kg relative to control; format: functional; outline: as §3
# P388 [22] = experiment: Antitumor activity against mouse P388 cells allografted in PS mouse assessed as median survival time at 12.5 ug/kg relative to control; format: functional; outline: as §3
# P388 [23] = experiment: Antitumor activity against mouse P388 cells allografted in PS mouse assessed as median survival time at 6.2 ug/kg relative to control; format: functional; outline: as §3
# P388 [24] = experiment: Antitumor activity against mouse P388 cells allografted in PS mouse assessed as median survival time at 3.1 ug/kg relative to control; format: functional; outline: as §3
# P388 [25] = experiment: Antitumor activity against mouse P388 cells allografted in PS mouse assessed as median survival time at 200 ug/kg relative to control; format: functional; outline: as §3
# P388 [26] = experiment: Antitumor activity against mouse P388 cells allografted in PS mouse assessed as median survival time at 1.8 ug/kg relative to control; format: functional; outline: as §3
# P388 [27] = experiment: Antitumor activity against mouse P388 cells allografted in PS mouse assessed as median survival time at 0.9 ug/kg relative to control; format: functional; outline: as §3
# KB = experiment: Cytotoxicity against human KB cells; format: functional; settings: read-out: ED50 (the source's name)
# Tubulin (Homo sapiens) = Tubulin (Homo sapiens) (UniProt P68371+Q9H4B7+P0DPH7+P68366+Q13509+Q71U36+P04350+Q3ZCM7+P07437+P68363+Q9BQE3+Q6PEY2+Q13885+Q9BVA1+Q9BUF5); experiment: Inhibition of brain tubulin polymerization (unknown origin) at 37 degC by spectrophotometry
# Paracentrotus lividus = experiment: Antimitotic activity against sea urchin eggs assessed as drug level causing inhibition of mitosis; format: functional; settings: Egg
smiles,measurement,setting,value
COc1cc2cc(c1Cl)N(C)C(=O)C[C@H](OC(=O)CBr)[C@]1(C)O[C@H]1[C@H](C)[C@@H]1C[C@@](O)(NC(=O)O1)[C@H](OC)/C=C/C=C(\C)C2,Activity,Mus musculus [1],-0.2 g
same,Activity,Mus musculus [2],Non-toxic
same,Activity,Mus musculus [3],Non-toxic
same,Activity,Mus musculus [4],Non-toxic
same,Activity,Mus musculus [5],Non-toxic
same,Activity,Mus musculus [6],Non-toxic
same,Activity,Mus musculus [7],Non-toxic
same,Activity,Mus musculus [8],Toxic
same,Activity,Mus musculus [9],Non-toxic
same,Activity,Mus musculus [10],Non-toxic
same,Activity,Mus musculus [11],-1.3 g
same,Activity,Mus musculus [12],-0.3 g
same,Activity,Mus musculus [13],-0.5 g
same,Activity,Mus musculus [14],-0.3 g
same,Activity,Mus musculus [15],0.2 g
same,Activity,Mus musculus [16],-2.5 g
same,Activity,Mus musculus [17],-0.6 g
same,Activity,Mus musculus [18],-0.4 g
same,T/C,P388 [19],232%
same,T/C,P388 [20],189%
same,T/C,P388 [21],162%
same,T/C,P388 [22],153%
same,T/C,P388 [23],146%
same,T/C,P388 [24],130%
same,T/C,P388 [25],< 80%
same,T/C,P388 [26],131%
same,T/C,P388 [27],129%
same,EC50,KB,0.44 ng/mL
same,inhibition,Tubulin (Homo sapiens),Active
same,Activity,Paracentrotus lividus,1 ×10⁻⁸ mol/L

# From ChEMBL document CHEMBL3244382, “Structural requirements for antileukemic activity among the naturally occurring and semisynthetic maytansinoids” (J Med Chem, 1978)
